Results published in ChEMBL document CHEMBL2163225, “Fluorescent Human EP3 Receptor Antagonists” (ACS Med Chem Lett, 2012).
Activity calls are given as the source filed them. The rule behind the calls is not given here.

Experiments:
[1] = target: T1, Prostaglandin E2 receptor EP1 subtype (Homo sapiens, UniProt P34995); assay: Displacement of [3H]PGE2 from human EP1R expressed in chem1 cells after 2hrs by beta counting; assay type: cell-based
T1 sequence (P34995 whole entry): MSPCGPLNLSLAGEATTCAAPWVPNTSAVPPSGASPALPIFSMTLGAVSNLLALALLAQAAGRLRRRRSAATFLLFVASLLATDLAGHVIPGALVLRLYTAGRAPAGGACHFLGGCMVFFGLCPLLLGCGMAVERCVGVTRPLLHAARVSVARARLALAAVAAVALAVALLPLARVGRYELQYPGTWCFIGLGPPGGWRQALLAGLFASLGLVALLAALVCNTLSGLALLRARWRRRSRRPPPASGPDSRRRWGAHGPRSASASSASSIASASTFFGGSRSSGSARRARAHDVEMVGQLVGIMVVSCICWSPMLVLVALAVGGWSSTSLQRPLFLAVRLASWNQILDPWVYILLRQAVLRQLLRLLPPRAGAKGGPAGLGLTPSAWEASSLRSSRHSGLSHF
In short: (§1)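 Radioligand competition binding with [3H]PGE2 on recombinant human EP1, EP2, EP3 or EP4 receptor membrane preparations (ChemiSCREEN). Ki reported ± SEM.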

[2] = Antiplatelet activity in human platelet rich plasma assessed as inhibition of PGE2/collagen-induced aggregation preincubated at 100 nM after 10 mins by light transmission aggregometry; assay type: functional
In short: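 Human platelet-rich plasma preincubated 10 min with ligand at 100 nM. Aggregation then triggered by collagen 0.25 μg/mL plus PGE2 1 μM. Read by light transmission aggregometry against unspiked PRP.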

[3] = target: Prostaglandin E2 receptor EP2 subtype (Homo sapiens, UniProt P43116); assay: Displacement of [3H]PGE2 from human EP2R expressed in chem1 cells after 2hrs by beta counting; assay type: cell-based; in short: as §1
[4] = target: Prostaglandin E2 receptor EP4 subtype (Homo sapiens, UniProt P35408); assay: Displacement of [3H]PGE2 from human EP4R expressed in chem1 cells after 2hrs by beta counting; assay type: cell-based; in short: as §1
[5] = target: T2, Prostaglandin E2 receptor EP3 subtype (Homo sapiens, UniProt P43115); assay: Displacement of [3H]PGE2 from human EP3R expressed in chem1 cells after 2hrs by beta counting; assay type: cell-based; in short: as §1
T2 sequence (P43115 whole entry): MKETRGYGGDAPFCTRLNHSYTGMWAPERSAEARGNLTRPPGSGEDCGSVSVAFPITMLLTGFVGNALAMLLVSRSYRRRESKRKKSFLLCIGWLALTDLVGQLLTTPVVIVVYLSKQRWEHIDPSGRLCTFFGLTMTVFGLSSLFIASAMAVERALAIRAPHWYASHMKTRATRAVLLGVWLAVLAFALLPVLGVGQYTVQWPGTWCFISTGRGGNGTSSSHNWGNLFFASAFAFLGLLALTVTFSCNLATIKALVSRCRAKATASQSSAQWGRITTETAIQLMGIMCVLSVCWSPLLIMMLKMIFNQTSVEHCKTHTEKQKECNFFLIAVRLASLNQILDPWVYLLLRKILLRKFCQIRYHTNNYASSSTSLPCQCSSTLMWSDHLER

[6] = target: T3, Prostaglandin E2 receptor EP3 subtype (Homo sapiens) (UniProt P43115); assay: Binding affinity to EP3R in human HT-29 cytoplasm at 3 uM measured 72 hrs post FBS withdrawal by fluorescence microscopy
T3 sequence (whole entry): T2 sequence (P43115 whole entry)
In short: (§2)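 HT-29 colon adenocarcinoma cells. EP3R expression induced by 72 h FBS withdrawal; FBS-cultured cells served as control. Ligand incubated 1 h, or 24 h for the longer time point. Blue-emitting ligands used at 3 μM with propidium iodide counterstain. Red ligand used at 300 nM with DAPI nuclear stain. For displacement, ligand was followed by 3-fold excess competitor (9 μM or 900 nM) for 1 h. Read by confocal microscopy.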

[7] = target: T3, Prostaglandin E2 receptor EP3 subtype (Homo sapiens); assay: Binding affinity to EP3R in human brain cerebral cortex at 1 uM after 1 hr by fluorescence imaging; assay type: tissue-based
In short: (§3)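 Human cerebral cortex and globus pallidus sections incubated 1 h with 1 μM red pyryllium ligand. For displacement, 100 μM competitor was added. Imaged by confocal fluorescence microscopy.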

[8] = target: T3, Prostaglandin E2 receptor EP3 subtype (Homo sapiens); assay: Induction of EP3R internalization in human HT-29 cells cultured in absence of FBS at 300 nM after 24 hrs by fluorescence microscopy; assay type: cell-based; in short: as §2
[9] = target: T4, Prostaglandin E2 receptor EP3 subtype (Mus musculus) (UniProt P30557); assay: Binding affinity to EP3R in C57bl6 mouse cortical collecting tubuli epithelial cells at 1 uM after 1 hr by fluorescence imaging; assay type: cell-based; details: Epithelial cell
T4 sequence (whole entry): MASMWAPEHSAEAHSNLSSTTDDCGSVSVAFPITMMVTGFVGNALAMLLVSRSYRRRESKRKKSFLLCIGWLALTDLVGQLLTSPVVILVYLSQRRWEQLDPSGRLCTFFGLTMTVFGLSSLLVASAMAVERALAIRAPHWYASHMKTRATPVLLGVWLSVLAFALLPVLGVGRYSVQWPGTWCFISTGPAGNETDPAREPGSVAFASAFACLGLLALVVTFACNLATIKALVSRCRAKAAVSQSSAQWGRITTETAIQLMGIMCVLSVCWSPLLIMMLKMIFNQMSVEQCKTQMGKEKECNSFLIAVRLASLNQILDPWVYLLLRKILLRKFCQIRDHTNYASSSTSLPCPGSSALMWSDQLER
In short: (§4)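 Kidney tissue from C57Bl6 wild-type and EP3−/− mice incubated 1 h with 1 μM red pyryllium-labelled ligand. Imaged by confocal laser scanning fluorescence microscopy. Renal artery autofluorescence recorded separately.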

[10] = target: T3, Prostaglandin E2 receptor EP3 subtype (Homo sapiens); assay: Binding affinity to EP3R in human HT-29 cells cultured in absence of FBS at 300 nM after 1 hr by fluorescence microscopy; assay type: cell-based; in short: as §2
[11] = target: T4, Prostaglandin E2 receptor EP3 subtype (Mus musculus); assay: Binding affinity to EP3R in C57bl6 mouse kidney arterial smooth muscle cells at 1 uM after 1 hr by fluorescence imaging; in short: as §4
[12] = target: T3, Prostaglandin E2 receptor EP3 subtype (Homo sapiens); assay: Induction of EP3R-mediated platelet activation in human platelet rich plasma at 5 uM after 10 mins by FACS analysis
[13] = target: T3, Prostaglandin E2 receptor EP3 subtype (Homo sapiens); assay: Binding affinity to EP3R in human brain cerebral cortex at 1 uM after 1 hr by fluorescence imaging in presence of 100-fold excess of (E)-3-(2-((E)-3-(4-(Benzyloxy)-3- methoxyphenyl)prop-1-enyl)phenyl)acrylic acid; assay type: tissue-based; in short: as §3
[14] = target: T3, Prostaglandin E2 receptor EP3 subtype (Homo sapiens); assay: Binding affinity to EP3R in human platelet rich plasma preincubated at 5 uM for 10 mins by FACS analysis
In short: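 Human platelet-rich plasma preincubated 10 min with 5 μM red fluorescent ligand. Analysed by flow cytometry (FACS) in the red channel against untreated PRP. Scatter cloud inspected as a check on platelet activation.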

[15] = target: T3, Prostaglandin E2 receptor EP3 subtype (Homo sapiens); assay: Binding affinity to EP3R in human brain globus pallidus at 1 uM after 1 hr by fluorescence imaging in presence of 100-fold excess of (E)-3-(2-((E)-3-(4-(Benzyloxy)-3- methoxyphenyl)prop-1-enyl)phenyl)acrylic acid; assay type: tissue-based; in short: as §3
[16] = target: T3, Prostaglandin E2 receptor EP3 subtype (Homo sapiens); assay: Binding affinity to EP3R in human HT-29 cells cultured in absence of FBS at 300 nM after 24 hrs by fluorescence microscopy; assay type: cell-based; in short: as §2
[17] = target: T3, Prostaglandin E2 receptor EP3 subtype (Homo sapiens); assay: Binding affinity to EP3R in human platelet at 1 uM after 1 hr by fluorescence imaging
In short: (§5)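 Fixed human platelets on flow-chamber slides incubated 1 h with 1 μM red fluorescent ligand. For displacement, 1 mM competitor was added. Read by fluorescence imaging.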

[18] = target: T3, Prostaglandin E2 receptor EP3 subtype (Homo sapiens); assay: Binding affinity to EP3R in human brain globus pallidus at 1 uM after 1 hr by fluorescence imaging; assay type: tissue-based; in short: as §3
[19] = target: T3, Prostaglandin E2 receptor EP3 subtype (Homo sapiens); assay: Binding affinity to EP3R in human HT-29 cells cultured in absence of FBS at 300 nM after 1 hr by fluorescence microscopy in presence of 3-fold excess of (E)-3-(2-((E)-3-(4-(Benzyloxy)-3- methoxyphenyl)prop-1-enyl)phenyl)acrylic acid; assay type: cell-based; in short: as §2
[20] = system: Kidney; assay: Drug uptake in EP3R-/- mouse kidney at 1 uM after 1 hr by fluorescence imaging; assay type: ADME, tissue-based; in short: as §4
[21] = target: T3, Prostaglandin E2 receptor EP3 subtype (Homo sapiens); assay: Binding affinity to EP3R in human platelet at 1 uM after 1 hr by fluorescence imaging in presence of 1 mM (E)-3-(2-((E)-3-(4-(Benzyloxy)-3- methoxyphenyl)prop-1-enyl)phenyl)acrylic acid; in short: as §5
[22] = target: T3, Prostaglandin E2 receptor EP3 subtype (Homo sapiens); assay: Binding affinity to EP3R in human HT-29 cells cultured in absence of FBS at 3 uM after 1 hr by fluorescence microscopy in presence of 3-fold excess of (E)-3-(2-((E)-3-(4-(Benzyloxy)-3- methoxyphenyl)prop-1-enyl)phenyl)acrylic acid; assay type: cell-based; in short: as §2

Prostaglandin E2 receptor EP4 subtype, sequence (P35408 whole entry): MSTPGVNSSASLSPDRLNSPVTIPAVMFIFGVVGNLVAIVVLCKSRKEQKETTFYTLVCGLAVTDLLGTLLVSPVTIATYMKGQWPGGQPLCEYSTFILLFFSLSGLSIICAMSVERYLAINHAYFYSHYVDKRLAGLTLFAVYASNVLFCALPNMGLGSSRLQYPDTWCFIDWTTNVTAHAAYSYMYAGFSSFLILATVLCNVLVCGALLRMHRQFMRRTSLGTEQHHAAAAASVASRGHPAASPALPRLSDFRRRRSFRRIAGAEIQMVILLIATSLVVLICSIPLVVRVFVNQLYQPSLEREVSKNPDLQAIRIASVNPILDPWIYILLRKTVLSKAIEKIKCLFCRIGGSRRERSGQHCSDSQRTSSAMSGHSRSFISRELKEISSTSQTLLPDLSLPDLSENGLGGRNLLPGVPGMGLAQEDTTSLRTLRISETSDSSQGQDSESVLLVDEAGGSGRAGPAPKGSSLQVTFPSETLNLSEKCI
Prostaglandin E2 receptor EP2 subtype, sequence (P43116 whole entry): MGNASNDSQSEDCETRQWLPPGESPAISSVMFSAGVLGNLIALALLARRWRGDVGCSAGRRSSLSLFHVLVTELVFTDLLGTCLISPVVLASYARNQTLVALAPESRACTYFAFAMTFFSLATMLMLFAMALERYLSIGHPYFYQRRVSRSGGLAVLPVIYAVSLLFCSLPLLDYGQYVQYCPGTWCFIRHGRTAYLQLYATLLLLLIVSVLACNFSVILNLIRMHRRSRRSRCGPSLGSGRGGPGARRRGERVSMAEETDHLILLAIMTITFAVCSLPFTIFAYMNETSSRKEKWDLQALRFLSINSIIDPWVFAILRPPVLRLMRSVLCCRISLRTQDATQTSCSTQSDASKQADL

Ki [1]	Ki [3]	Ki [4]	Ki [5]	Activity [6]	Compound	inhibition at 0.1 µM [2]	also measured
2.44 µM	2.41 µM	4.3 µM			COc1cc(C/C=C/c2ccccc2/C=C/C(=O)NS(=O)(=O)c2cccs2)ccc1OCc1ccccc1	40%	
			1.26 µM		COc1cc(C/C=C/c2ccccc2/C=C/C(=O)O)ccc1OCCNC(=S)Nc1ccc(C(=O)O)c(-c2c3ccc(=O)cc-3oc3cc(O)ccc23)c1	40%	
			0.0234 µM	60%	COc1cc(C/C=C/c2ccccc2/C=C/C(=O)O)ccc1OCCNc1ccc([N+](=O)[O-])cc1[N+](=O)[O-]	40%	
68.6 µM	2.94 µM	0.902 µM	0.135 µM		COc1cc(C/C=C/c2ccccc2/C=C/C(=O)O)ccc1OCC[n+]1c(C)cc(/C=C/C=C/c2ccc(N(C)C)cc2)cc1C.F[B-](F)(F)F	40%	Activity [7]: Active; Activity [8]: inactive; Activity [9]: Active; Activity [10]: Active; Activity [11]: Active; Activity [12]: inactive; Activity [13]: inactive; Activity [14]: 50%; Activity [15]: inactive; Activity [16]: Active; Activity [17]: Active; Activity [18]: Active; Activity [19]: inactive; Drug uptake [20]: Not Active; Activity [21]: inactive
			0.678 µM		COc1cc(C/C=C/c2ccccc2/C=C/C(=O)O)ccc1OCCNC(=S)Nc1ccc(-c2c3ccc(=O)cc-3oc3cc(O)ccc23)c(C(=O)O)c1	40%	
20.3 µM	10.8 µM	9.45 µM	0.026 µM	55%	COc1cc(C/C=C/c2ccccc2/C=C/C(=O)NS(=O)(=O)c2cccs2)ccc1OCCn1cc2ccccc2c1C#N	40%	
			0.218 µM		COc1cc(C/C=C/c2ccccc2/C=C/C(=O)O)ccc1OCC[n+]1c(C)cc(/C=C/c2ccc(N(C)C)cc2)cc1C	40%	
			1.5 µM		COc1cc(C/C=C/c2ccccc2/C=C/C(=O)O)ccc1OCCN	40%	
151 µM	1.73 µM	6.31 µM			COc1cc(C/C=C/c2ccccc2/C=C/C(=O)O)ccc1OCc1ccccc1	40%	
16 µM	4.26 µM	3.18 µM	0.018 µM	58%	COc1cc(C/C=C/c2ccccc2/C=C/C(=O)O)ccc1OCCn1cc2ccccc2c1C#N	40%	Activity [22]: inactive
